ChEMBL document CHEMBL4138126, “Synthesis, antiproliferative, anti-tubulin activity, and docking study of new 1,2,4-triazoles as potential combretastatin analogues” (Eur J Med Chem, 2017)

Assays:
UO-31 = experiment: Growth inhibition of human UO31 cells assessed as cell growth at 10 uM after 48 hrs by sulforhodamine B assay; type: functional; settings: UO-31, 48 h, read-out: Activity
Method in brief: (§1)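 NCI 60-cell-line panel from nine tumour types (leukaemia, lung, colon, CNS, melanoma, ovarian, renal, prostate, breast). Each compound was added at one single concentration, and cultures were incubated for 48 h. Results are reported as percent growth inhibition.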

[1] = Inhibition of beta tubulin polymerisation in human HepG2 cells incubated for 2 hrs using TMB substrate by ELISA; type: cell-based; settings: HepG2, 2 h
UACC-257 = experiment: Growth inhibition of human UACC257 cells assessed as cell growth at 10 uM after 48 hrs by sulforhodamine B assay; type: functional; settings: UACC-257, 48 h, read-out: Activity; method in brief: as §1
TK-10 = experiment: Growth inhibition of human TK10 cells assessed as cell growth at 10 uM after 48 hrs by sulforhodamine B assay; type: functional; settings: TK-10, 48 h, read-out: Activity; method in brief: as §1
SW-620 = experiment: Growth inhibition of human SW620 cells assessed as cell growth at 10 uM after 48 hrs by sulforhodamine B assay; type: functional; settings: SW-620, 48 h, read-out: Activity; method in brief: as §1
MDA-MB-231 = experiment: Growth inhibition of human MDA-MB-231 cells assessed as cell growth at 10 uM after 48 hrs by sulforhodamine B assay; type: functional; settings: MDA-MB-231, 48 h, read-out: Activity
Method in brief: (§2)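 NCI 60-cell-line panel screen (nine cancer types). Compounds added at single concentration 10^-5 M, cultures incubated 48 h; growth inhibition percentages reported.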

SN12C = experiment: Growth inhibition of human SN12C cells assessed as cell growth at 10 uM after 48 hrs by sulforhodamine B assay; type: functional; settings: read-out: Activity; method in brief: as §1
MDA-MB-435 = experiment: Growth inhibition of human MDA-MB-435 cells assessed as cell growth at 10 uM after 48 hrs by sulforhodamine B assay; type: functional; settings: MDA-MB-435, 48 h, read-out: Activity; method in brief: as §2
U-251 = experiment: Growth inhibition of human U251 cells assessed as cell growth at 10 uM after 48 hrs by sulforhodamine B assay; type: functional; settings: U-251, 48 h, read-out: Activity; method in brief: as §1
OVCAR-4 = experiment: Growth inhibition of human OVCAR4 cells assessed as cell growth at 10 uM after 48 hrs by sulforhodamine B assay; type: functional; settings: OVCAR-4, 48 h, read-out: Activity; method in brief: as §2
Malme-3M = experiment: Growth inhibition of human MALME-3M cells assessed as cell growth at 10 uM after 48 hrs by sulforhodamine B assay; type: functional; settings: read-out: Activity; method in brief: as §2
K562 = experiment: Growth inhibition of human K562 cells assessed as cell growth at 10 uM after 48 hrs by sulforhodamine B assay; type: functional; settings: K562, 48 h, read-out: Activity; method in brief: as §2
SF-295 = experiment: Growth inhibition of human SF295 cells assessed as cell growth at 10 uM after 48 hrs by sulforhodamine B assay; type: functional; settings: SF-295, 48 h, read-out: Activity; method in brief: as §2
HCC 2998 = experiment: Growth inhibition of human HCC2998 cells assessed as cell growth at 10 uM after 48 hrs by sulforhodamine B assay; type: functional; settings: HCC 2998, 48 h, read-out: Activity; method in brief: as §2
A549 = experiment: Growth inhibition of human A549/ATCC cells assessed as cell growth at 10 uM after 48 hrs by sulforhodamine B assay; type: functional; settings: A549, 48 h, read-out: Activity; method in brief: as §2
SF-268 = experiment: Growth inhibition of human SF268 cells assessed as cell growth at 10 uM after 48 hrs by sulforhodamine B assay; type: functional; settings: SF-268, 48 h, read-out: Activity; method in brief: as §2
PC-3 = experiment: Growth inhibition of human PC3 cells assessed as cell growth at 10 uM after 48 hrs by sulforhodamine B assay; type: functional; settings: PC-3, 48 h, read-out: Activity; method in brief: as §2
UACC-62 = experiment: Growth inhibition of human UACC62 cells assessed as cell growth at 10 uM after 48 hrs by sulforhodamine B assay; type: functional; settings: UACC-62, 48 h, read-out: Activity; method in brief: as §1
RPMI-8226 = experiment: Growth inhibition of human RPMI8226 cells assessed as cell growth at 10 uM after 48 hrs by sulforhodamine B assay; type: functional; settings: RPMI-8226, 48 h, read-out: Activity; method in brief: as §2
CAKI-1 = experiment: Growth inhibition of human CAKI-1 cells assessed as cell growth at 10 uM after 48 hrs by sulforhodamine B assay; type: functional; settings: CAKI-1, 48 h, read-out: Activity; method in brief: as §2
SK-MEL-5 = experiment: Growth inhibition of human SK-MEL-5 cells assessed as cell growth at 10 uM after 48 hrs by sulforhodamine B assay; type: functional; settings: SK-MEL-5, 48 h, read-out: Activity; method in brief: as §2
OVCAR-3 = experiment: Growth inhibition of human OVCAR3 cells assessed as cell growth at 10 uM after 48 hrs by sulforhodamine B assay; type: functional; settings: OVCAR-3, 48 h, read-out: Activity; method in brief: as §2
ACHN = experiment: Growth inhibition of human ACHN cells assessed as cell growth at 10 uM after 48 hrs by sulforhodamine B assay; type: functional; settings: read-out: Activity; method in brief: as §2
786-0 = experiment: Growth inhibition of human 786-0 cells assessed as cell growth at 10 uM after 48 hrs by sulforhodamine B assay; type: functional; settings: 786-0, 48 h, read-out: Activity; method in brief: as §2
COLO 205 = experiment: Growth inhibition of human COLO205 cells assessed as cell growth at 10 uM after 48 hrs by sulforhodamine B assay; type: functional; settings: COLO 205, 48 h, read-out: Activity; method in brief: as §2
RXF 393 = experiment: Growth inhibition of human RXF393 cells assessed as cell growth at 10 uM after 48 hrs by sulforhodamine B assay; type: functional; settings: RXF 393, 48 h, read-out: Activity; method in brief: as §2
SF-539 = experiment: Growth inhibition of human SF539 cells assessed as cell growth at 10 uM after 48 hrs by sulforhodamine B assay; type: functional; settings: SF-539, 48 h, read-out: Activity; method in brief: as §2
SK-MEL-28 = experiment: Growth inhibition of human SK-MEL-28 cells assessed as cell growth at 10 uM after 48 hrs by sulforhodamine B assay; type: functional; settings: SK-MEL-28, 48 h, read-out: Activity; method in brief: as §2
HepG2 = experiment: Inhibition of beta tubulin polymerisation in human HepG2 cells incubated for 2 hrs using TMB substrate by ELISA relative to untreated control; type: cell-based; set-up: concentration or dose not given beside the values; settings: dose or concentration not given here
MDA-MB-468 = experiment: Growth inhibition of human MDA-MB-468 cells assessed as cell growth at 10 uM after 48 hrs by sulforhodamine B assay; type: functional; settings: MDA-MB-468, 48 h, read-out: Activity; method in brief: as §2
SNB-19 = experiment: Growth inhibition of human SNB19 cells assessed as cell growth at 10 uM after 48 hrs by sulforhodamine B assay; type: functional; settings: SNB-19, 48 h, read-out: Activity; method in brief: as §1
SNB-75 = experiment: Growth inhibition of human SNB75 cells assessed as cell growth at 10 uM after 48 hrs by sulforhodamine B assay; type: functional; settings: SNB-75, 48 h, read-out: Activity; method in brief: as §1

Row | Structure (SMILES) | growth at 10 µM (UO-31) [%] | growth at 10 µM (UACC-257) [%] | growth at 10 µM (TK-10) [%] | growth at 10 µM (SW-620) [%] | growth at 10 µM (MDA-MB-231) [%] | growth at 10 µM (MDA-MB-435) [%] | growth at 10 µM (U-251) [%] | growth at 10 µM (OVCAR-4) [%] | growth at 10 µM (Malme-3M) [%] | growth at 10 µM (SF-295) [%] | growth at 10 µM (A549) [%] | growth at 10 µM (SF-268) [%] | growth at 10 µM (PC-3) [%] | growth at 10 µM (RPMI-8226) [%] | growth at 10 µM (CAKI-1) [%] | growth at 10 µM (OVCAR-3) [%] | growth at 10 µM (ACHN) [%] | growth at 10 µM (786-0) [%] | growth at 10 µM (COLO 205) [%] | growth at 10 µM (RXF 393) [%] | further results
1 | COc1cccc(-n2nc(C(=O)Nc3ccccc3)nc2-c2cc(OC)c(OC)c(OC)c2)c1 | 61.6 | 103 | 53.2 | 100 | 104 | 90.4 | 93.6 | 81.8 | 95.9 | 91.9 | 92.4 | 88.6 | 90 | 108 | 73.6 | 99.9 | 93.8 | 79.4 | 104 | 97.9 | IC50 [1]: 6.5 µM; growth at 10 µM (SN12C): 100%; growth at 10 µM (K562): 121%; growth at 10 µM (HCC 2998): 87.3%; growth at 10 µM (UACC-62): 95.3%; growth at 10 µM (SK-MEL-5): 93.8%; growth at 10 µM (SF-539): 93.6%; growth at 10 µM (SK-MEL-28): 96.6%; inhibition (HepG2): 62.3%; growth at 10 µM (MDA-MB-468): 84.5%; growth at 10 µM (SNB-19): 102%; growth at 10 µM (SNB-75): 55.5%
2 | CCOc1ccc(-n2nc(C(=O)Nc3cccc(OC)c3)nc2-c2cc(OC)c(OC)c(OC)c2)cc1 | 50.9 | 94.7 | 93.6 | 99.7 | 55.1 | 86.8 | 78.5 | 75.1 | 91.7 | 68.5 | 68.2 | 80.7 | 59 | 27.9 | 72.5 | 78.7 | 77.9 | 84.8 | 66.6 | 90.2 | IC50 [1]: 36.8 µM; growth at 10 µM (SF-539): 90.2%; inhibition (HepG2): 49.6%; growth at 10 µM (MDA-MB-468): 93.4%; growth at 10 µM (SNB-19): 83.9%; growth at 10 µM (SNB-75): 68.1%
3 | CCOc1ccc(-n2nc(C(=O)Nc3ccccc3OC)nc2-c2cc(OC)c(OC)c(OC)c2)cc1 | 59.6 | 97.9 | 89.2 | 100 | 44.5 | 86.9 | 94 | 72.9 | 99.8 | 84.8 | 77.3 | 89.2 | 65.5 | 68.2 | 66.7 | 95.6 | 79.3 | 79.1 | 78.7 | 88.4 | growth at 10 µM (SN12C): 83.1%; growth at 10 µM (K562): 79.6%; growth at 10 µM (HCC 2998): 99.7%; growth at 10 µM (UACC-62): 85.2%; growth at 10 µM (SK-MEL-5): 73.8%; growth at 10 µM (SF-539): 85.7%; growth at 10 µM (SK-MEL-28): 78.3%; growth at 10 µM (MDA-MB-468): 92.3%; growth at 10 µM (SNB-19): 88.5%; growth at 10 µM (SNB-75): 66.6%
